Compound activity as filed in PubChem.
Hits are enriched below; roughly 3.5% of the tested compounds scored in any of these assays.
PAFAH2 inh: PAFAH2 (human) inhibition; 340,000 compounds, 0.99% hits; recombinant PAFAH2, FP-rhodamine activity probe, fluorescence polarization; inhibition, % at 3.39 µM; Q99487;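 active = inhibition above the mean over all tested compounds plus 3 SD, cut at about 30% in these data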;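 also: inhibitors block probe labeling of enzyme so polarization drops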
PAFAH1B2 FP inh: PAFAH1B2 (human) inhibition. 340,000 compounds, 1.2% hits. AID 492953. P68402. inhibition, % at 3.39 µM. recombinant PAFAH1B2, FP-rhodamine activity probe, fluorescence polarization;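 active = inhibition above the mean of all tested compounds plus 3 SD, cut at about 24% in these data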
Target sequence (P68402 whole entry, looked up): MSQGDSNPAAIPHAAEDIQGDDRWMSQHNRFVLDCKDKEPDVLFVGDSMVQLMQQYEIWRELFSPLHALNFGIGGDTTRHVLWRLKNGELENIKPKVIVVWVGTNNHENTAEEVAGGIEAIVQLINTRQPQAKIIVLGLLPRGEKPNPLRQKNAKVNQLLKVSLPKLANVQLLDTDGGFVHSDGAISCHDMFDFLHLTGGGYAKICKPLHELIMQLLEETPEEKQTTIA
PAFAH1B3 FP inh: blocks human PAF acetylhydrolase 1B catalytic subunit 3. 340,000 compounds, 0.28% hits. recombinant PAFAH1B3, FP-rhodamine probe, fluorescence polarization. AID 492972. inhibition, % at 3.39 µM. Q15102;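 active = inhibition above the screen-wide average of all tested compounds plus 3 SD, cut at about 25% in these data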
Target sequence (Q15102 whole entry, looked up): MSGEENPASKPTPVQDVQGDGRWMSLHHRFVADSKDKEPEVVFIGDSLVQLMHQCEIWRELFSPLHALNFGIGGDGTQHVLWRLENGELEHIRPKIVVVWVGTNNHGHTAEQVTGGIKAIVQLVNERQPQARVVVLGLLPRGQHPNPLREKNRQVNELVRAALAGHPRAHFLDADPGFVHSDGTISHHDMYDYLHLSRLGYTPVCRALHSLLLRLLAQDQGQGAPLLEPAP
pPAFAH FP inh: pPAFAH (human) enzyme inhibition | recombinant pPAFAH, FP-rhodamine probe fluorescence polarization | inhibition, % at 3.39 µM | 330,000 compounds, 1.5% hits | Q13093;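 active = inhibition above the mean inhibition across the screen plus 3 SD, cut at about 25% in these data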;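 also: inhibitors block binding of the rhodamine activity-based probe so polarization drops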
Apaf-1 inh: human Apaf-1 inhibition. reconstituted apoptosome caspase-3 activity, DEVD-Rh110 fluorescence. inhibition, % at 20 µM. 330,000 compounds, 0.71% hits; active = inhibition of at least 40% at 20 µM
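Material: reconstituted apoptosome with Apaf-1, cytochrome c, caspase-9, procaspase-3, dATP. Technique: Rh110 fluorescence intensity. Buffer or medium: pH 7.5 Hepes buffer with CHAPS, BSA, DTT. Times: 30 min plus 50 min, RT.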
PREPL inhibitor: human PREPL enzyme inhibition; Q4J6C6; recombinant PREPL, fluorescence polarization activity-based probe; inhibition, % at 5.96 µM; 320,000 compounds, 0.68% hits; AID 2751; in the data active = inhibition above about 43%
Numbers stand for hits; i = inactive; nt = no result given.

SMILES	PAFAH2 inh	PAFAH1B2 FP inh	PAFAH1B3 FP inh	pPAFAH FP inh	Apaf-1 inh	PREPL inhibitor
CCOC(=O)c1c(C)c(C(=O)NCc2ccc3c(c2)OCO3)c(C)n1CC	i	i	i	i	i	i
COc1cc(NC(=O)c2ccc(Br)o2)c(C(=O)O)cc1OC	i	i	i	i	i	i
Cc1ccc(S(=O)(=O)NC2=C(N3CCN(Cc4ccccc4)CC3)C(=O)c3ccccc3C2=O)cc1	i	i	i	i	i	i
COc1ccc(OC)c(C2CC(=O)N3CN(c4cccc(Cl)c4)CSC3=C2C#N)c1 (centres undefined)	i	i	i	i	80.5	i
CCC(=O)OC1(C)C(=O)C=C2C=C(CCCCNC(=O)OC(C)(C)C)OC=C2C1=O (centres undefined)	nt	nt	nt	30.1	i	i
O=C(Nc1nc(-c2ccco2)c(-c2ccco2)s1)C1CCC1	i	i	i	27.7	i	i
CCOC(=O)C1CCCN(CC(=O)Nc2nccs2)C1 (centres undefined)	i	i	i	27.7	i	i
CCN(CC)S(=O)(=O)c1ccc(NC(=O)CSc2ncnc3ccccc23)cc1	i	i	i	i	i	i
CNC(=S)N(Cc1ccc(OC)cc1)C1CC(=O)N(c2ccc(Cl)cc2)C1=O (centres undefined)	i	32.8	i	i	i	i
Nc1c(C(=O)c2ccccc2)sc2snc(SCC(=O)c3ccccc3)c12	43.9	i	i	27.1	i	i
S=c1[nH]nc(CCSCc2ccccc2)n1-c1ccccc1	i	27.6	i	i	i	i
C[C@H](CO)N1C[C@H](C)[C@@H](CN(C)S(C)(=O)=O)Oc2c(NC(=O)Cc3ccccc3)cccc2C1=O	i	i	i	i	i	i
CCOC(=O)C1CCN(C(=O)CCS(=O)(=O)c2ccc3c(c2)n(C)c(=O)c(=O)n3C)CC1	i	i	i	i	i	i
O=C(c1cccc(NS(=O)(=O)c2ccc(Br)cc2)c1)N1CCN(c2ccccc2O)CC1	i	24.5	i	nt	i	nt
CCNC(=S)Nc1cc(OCC)c(NC(=O)c2ccco2)cc1OCC	i	i	i	i	i	i
O=C(CCNC(=O)C1CCN(S(=O)(=O)c2ccc(F)cc2)CC1)NCc1ccc(F)cc1	i	27	i	i	i	i
CCC1(c2ccccc2)ON(c2c(Br)cccc2Br)C1=O (centres undefined)	i	i	i	i	i	i
O=C(CN1C(=O)NC2(CCCCC2)C1=O)Nc1ccc2c(c1)OCCCO2	i	i	i	i	i	i
CC(C)(C)CC(=O)O/N=C(\N)c1ccncc1	i	i	i	i	i	i
CC(C)c1ccc(N2C(=O)CC(Sc3nc4ccccc4o3)C2=O)cc1 (centres undefined)	i	25.9	i	i	i	i
O=C(COC(=O)CSc1ccc(F)cc1)NCCCc1ccccc1	i	29.2	i	i	i	i
O=S(=O)(NCCCc1ccccc1)c1ccc(F)c(F)c1	i	36	i	29	i	i
Cc1ccc(-c2nnc(-c3ccccc3Br)o2)cc1	i	i	i	i	i	i
CCOC(=O)CNc1nc(C(C)(C)C)nc2c1nnn2Cc1ccccc1	i	i	i	i	i	i
CS(=O)(=O)c1ccc(S(=O)CC(=O)OCc2ccccc2)c([N+](=O)[O-])c1 (centres undefined)	i	i	i	nt	nt	nt
SMILES	PAFAH2 inh	PAFAH1B2 FP inh	PAFAH1B3 FP inh	pPAFAH FP inh	Apaf-1 inh	PREPL inhibitor
COc1ccc(C(CCN2CCN(c3ccccc3)CC2)c2c(O)cc(OC)cc2OC)cc1 (centres undefined)	i	i	i	i	i	i
Cc1cc(-c2nnc(SCC(=O)Nc3nccs3)o2)no1	i	i	i	i	i	i
O=C(c1ccco1)N(c1ccccn1)c1ccccn1	i	i	i	i	i	i
C/C=C/c1ccc(OCCOCCNCc2ccccc2)c(OC)c1	i	i	i	i	i	i
COc1cc(OC)c(NS(=O)(=O)c2c(C(=O)N3CCCCC3)c(C)n(C)c2C)cc1Cl	i	i	i	i	i	i
CC(C)(C)OC(=O)NCCCC1=CC2=CC(=O)C(C)(O)C(=O)C2=CO1 (centres undefined)	nt	nt	nt	32.2	i	i
COc1cc2c(cc1O)CC[n+]1cc3c(OC)c(OC)ccc3cc1-2	i	i	i	i	i	i
O=C(CC(c1ccccc1)(c1ccccc1)c1ccccc1)N[C@@H](Cc1ccccc1)C(=O)O	i	25	i	i	i	i
COc1ccc(/C=C2\Oc3cc(OC(=O)N4CCOCC4)ccc3C2=O)cc1	i	i	i	27	i	i
Cn1c(CCN2CCCC2)nc2cc(NS(=O)(=O)c3ccc(Cl)cc3)ccc21	i	28	i	i	i	i
O=S(=O)(O)c1cc(O)c(N=Nc2ccc(O)cc2O)c2ccccc12	90	87	90	nt	nt	nt
CCC(C)[C@H]1CNC(=S)N1CCc1cc(C(F)(F)F)cc(C(F)(F)F)c1 (some centres undefined)	i	i	i	27.1	i	i
CCC(=O)NCCc1nc2cc(NC(=O)c3cccc([N+](=O)[O-])c3)ccc2n1C	i	i	i	nt	i	nt
O=C(CCc1ccc(S(=O)(=O)N2CCOCC2)cc1)N/N=C/c1ccc(F)cc1F	i	i	i	i	i	i
CC(=O)c1ccc(-c2ccc(C(=O)NCC3CCCO3)o2)cc1 (centres undefined)	i	i	i	i	i	i
O=C(NCCC1CCCCN1S(=O)(=O)c1ccccc1)C(=O)NCc1ccc(F)cc1 (centres undefined)	i	27	i	i	i	i
O=C1NNC(c2ccccc2)=N/C1=C\c1ccco1	i	i	i	26	i	i
C=CCn1c(SCC(=O)c2ccc(O)c(O)c2)nnc1-c1cccc(Cl)c1	39.0	i	i	28.5	i	i
Cc1csc(NC(=O)CSc2nc3nc(C)cc(C)n3n2)n1	i	i	i	i	i	i
CC(=O)Nc1ccc(C(=O)OCC(=O)Nc2ccccc2Sc2ccccc2)cc1	i	i	i	i	i	i
Cc1cc(C)cc(C(=O)NCC(=O)NNC(=O)CSc2ccccc2F)c1	i	i	i	i	i	i
CC(C)(C)OC(=O)N1CCCC(C(=O)Nc2ccc(C(=O)N3CCCCC3)cc2)C1 (centres undefined)	i	i	i	i	i	i
CCCc1ccc2oc(C(=O)N3CCC[C@H]3CO)c(C)c2c1	i	i	i	i	i	i
COC1=CC(=O)c2ccccc2C1=O	i	i	43	i	79	i
COc1ccc(NC(=O)C2CCC(C(C)(C)C)CC2)cc1S(=O)(=O)N1CCOCC1 (centres undefined)	i	i	i	i	i	i
O=C(CCc1ccccc1)Nc1nc2nc(-c3ccccc3)cc(=O)n2[nH]1	i	26.7	i	i	i	i
CC(=O)NC(c1ccccc1)c1cc(Cl)c2cccnc2c1O (centres undefined)	i	i	i	i	i	i
COC(=O)c1ccc(NC(=O)c2ccc(NC(=O)c3ccco3)cc2)cc1	i	i	i	i	43.8	i
O=C(CSc1nc2ccccc2n1-c1ccccc1)NCC1CCCO1 (centres undefined)	i	i	i	28	i	i
